According to the EternaBench riboswitch data:

Test system: MS2 coat protein
Test: apparent Kd, MS2 coat protein; higher = weaker binding; RNA-MaP array; FMN 200 µM where present
Method in brief: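 The apparent Kd comes from binding curves fitted cluster by cluster, filtered, and summarised as a median. Those curves followed SNAP-549-labelled MS2 coat protein from 0.7 or 1.5 nM, doubling to 3 µM, on Illumina sequencing-chip clusters where stalled E. coli RNA polymerase had transcribed the designs, without and then with constant ligand. The buffer was 100 mM Tris-HCl pH 7.5, 80 mM KCl, 4 mM MgCl2, BSA, DTT, yeast tRNA and Tween-20, and green signal was normalised to red-channel RNA signal and control-cluster median Fmax.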

[1] = designed as: OFF switch for flavin mononucleotide, no ligand
[2] = ligand present: flavin mononucleotide, designed as: OFF switch for flavin mononucleotide
[3] = designed as: ON switch for flavin mononucleotide, no ligand
[4] = ligand present: flavin mononucleotide, designed as: ON switch for flavin mononucleotide

Sequence | apparent Kd [1] | apparent Kd [2] | apparent Kd [3] | apparent Kd [4]
AUCAGCUCGUCAGGAUAUACGUCACUGCGUCAGCAGUGUGGUAAGAUCACAUGAGGAUCACCCAUGUAGAAGGGACCAGCUGAU | 13.4 nM | 229 nM |  | 
AAAAAGUCAGGAUAUCCAAAAAAAAAAAAAAAAAAAAAAAAGGAGAAGGGACAUGAGGAUCACCCAUGUAAAAA | 77.9 nM | 85.3 nM |  | 
AGUGCGUAUGUGAGGAUAUGCUGGUCCUUGGAUCAGCAGAAGGCACAUGAGGAUCACCCAUGUGGUGUCGUACU | 253 nM | 27.2 nM |  | 
GCGAUUGCGUAGAAGGUACAAUUUAAUACAUUGUAAGGAUAUACUUACAUGAGGAUCACCCAUGUUAAUGGAAUUUGCAAUCGC |  |  | 16.7 nM | 10.8 nM
GUGUGUUGCGGGCAGGAUAUGUAUUUGAGUACAUGAGGAUCACCCAUGUGCGCCUGUUUCAGGCGACAGAAGGGCCUAUCGCGAC |  |  | 159 nM | 30.9 nM
AGUCGGCGAGGAUAUACAUGAGGAUCACCCAUGUGAGAGAAUAAAGUGAGUUAGACAAGUAGAAGGCGCUGACA | 47.4 nM | 415 nM |  | 
ACUGUUUGAUUCCUCUUUUACAUGAGGAUCACCCAUGUUAUCGAGGAUAUGCAUUAGAGUGUUUAGCAGAAGGCGAUGUAAUUG | 6.51 nM | 20.8 nM |  | 
GUCAGCAAAUAAGGAUAUACAUCACUGCUUCGGCAGUGUAUUAAGAUCACAUGAGGAUCACCCAUGUAGAAGGUAUAAGCUGAU | 8.12 nM | 29.4 nM |  | 
AAUAACAGAGGAUAUACUAUUUUAUGUGUUUGUUGUUUUAAACAUGAGGAUCACCCAUGUAGAAGGCUGAUUGA | 38.2 nM | 45.4 nM |  | 
CACUGUUUAGAGGAUAUUUACGGGUCACACCCAGGAGAAGGCUGUACAUGAGGAUCACCCAUGUGGUGCGCCUG | 32.4 nM | 51.3 nM |  | 
UUCGUGCUGCUUUGCUGUACGAGUACAUGAGGAUCACCCAUGUAGGAUAUGGACAUGAGGAUCACCCAGAAGGAUAUGUGUUGC | 113 nM | 141 nM |  | 
UAGAAAGAUUAAUAUGAUUACAUGAGGAUCACCCAUGUAUAUAAGGAUAUCGACGUCAAUGACGUCGAGAAGGUAUAUACAUAA | 66.3 nM | 198 nM |  | 
ACACAUGAGGAUCACCCAUGUAGCUGGCGUCUGCGCCAGCCACAGGAUAUACGGCAAAACAAACCGUAGAAGGGUGAUAAACAC |  |  | 80.1 nM | 31.8 nM
GCCUGUGAAGGAUAUACAUGAGGAUCACCCAUGUGGCGGGCAUACCCGCCGAGACCGUGUAGAAGGUCAUAGUA | 67.5 nM | 57.6 nM |  | 
UGAGAUCGGGCAGGAUAUCGACAUGAGGAUCACCCAUGUGGGUUAUACUUCCCGCAUGGCUGUGGCGAGAAGGGCCCGGACCAU | 395 nM | 83.1 nM |  | 
CAAGUGCCGGAAGGAUAUCAGCGAUGUCACGCUUGAGAAGGUCUGUGCACAUGAGGAUCACCCAUGUCCGCCAGACUCCUUAAC | 9.98 nM | 8.49 nM |  | 
AGAAUUGGUAGAUAAAAGGUCACACAGGAUAUACUCCCAACAUGAGGAUCACCCAUGUACUGGCGGUAGAAGGGUGGGAUCCUC |  |  | 33.6 nM | 8.52 nM
UAUAUAUAGUAAGGAUAUGUAUUAAUUUGAUAAACAGAAGGUACUGACAUGAGGAUCACCCAUGUUUUAGUGUGGGCAUGUAGA | 98.9 nM | 164 nM |  | 
GUAGCAUACCGAGGAUAUUCAUACGGGAAACCGACAUGAGGAUCACCCAUGUGGCGAAAGCCUUGGGAGAAGGCGGAAUGCUAC |  |  | 691 nM | 24.8 nM

Sequence | apparent Kd [1] | apparent Kd [2] | apparent Kd [3] | apparent Kd [4]
CCUCCACAUGAGGAUCACCCAUGUCAGGAUAUCGUGUGUGUUUUUUCGGUCUUUCGUGCGAGAAGGGACGUCUG | 51.6 nM | 52.3 nM |  | 
UUAUACGCUGAGGAUAUCAUCACUGAGAGGUGAUGAGAAGGCGGUACAUGAGGAUCACCCAUGUCUAUGGGCAG | 291 nM | 418 nM |  | 
GCGAUUAAGUAGAAGGUACAAUAUAUAUCAUUGUAAGGAUAUACUUACAUGAGGAUCACCCAUGUUAAAGGAUAUAAUAAUCGC |  |  | 9.08 nM | 8.98 nM
AGUCGGAGCAGAGGAUAUACAUGAGGAUCACCCAUGUAAUUAAGUGAAGCCUGGAAACAGGCAAUGUAGAAGGCUGCUCCGACA | 9.44 nM | 51.7 nM |  | 
CAGUACAUGUUAGGAUAUGAUUCGGUACAGCGAUCAGAAGGAACAUGAGGAUCACCCAUGUGACCCACGAUUUGCAAACUAAGA | 8.43 nM | 17.8 nM |  | 
GAUAAACAUGAGGAUCACCCAUGUGAGGAUAUGCGUACGUUGUCCGUAGGCGACGUGCGCAGAAGGCGCAAGGU | 99.4 nM | 216 nM |  | 
UUUUUUUUUAGAGGAUAUAUUGUGUGUUAUAUAAUAGAAGGCUAAACAUGACAUGACACAUGAGGAUCACCCAUGUAUGUCCAU |  |  | 22.7 nM | 18.2 nM
GAAGGGUAUGAGAAGGCAUAAUUUAUAUUACCACAUGUUUACAUGAGGAUCACCCAUGUUUCCUAUGAGGAUAUCAUACCGAGA | 12.4 nM | 12.7 nM |  | 
GAAGUUAGAGGAUAUACAUGAGGAUCACCCAUGUGUGUUGUGAACAAUGUAUGUUUAUGUAGAAGGCUAACUUC | 79.4 nM | 241 nM |  | 
UGUGCGUAUGUGAGGAUAUGCUGGUCCUUGGAUCAGCAGAAGGCACAUGAGGAUCACCCAUGUGGUGUCGUACC | 314 nM | 48 nM |  | 
UCCAACCCUGUGAGGAUAUCGUCCAUUUUUUGUUCCGAGAAGGCACAUGAGGAUCACCCAUGUUUUUUAUUUUU | 28.1 nM | 93.7 nM |  | 
UGUGAGUUGAUGUUAGAUAGGAGUACAUGAGGAUCACCCAUGUAGGAUAUUCAAAGACGCAGAUAGAAGAAGGACAUAGGUUUC | 16.1 nM | 14.8 nM |  | 
GGGUACAUCGGAGGAUAUCAUGUAAAUACAUGAGGAUCACCCAUGUCGAUGGAGACAUCGGAGAUUCAGAAGGCCGAUGUACCG |  |  | 108 nM | 35.5 nM
UGAUAGGACACAGGAUAUACGUCCUAGAGAUACUAGGAAAGUUUCCUCACAUGAGGAUCACCCAUGUAGAAGGGUGUCCUAUCU | 9.93 nM | 222 nM |  | 
AUUUAACAUGAGGAUCACCCAUGUGAGGAUAUGUCCAUUUUAAACAAAUAGGAUAUGGACAGAAGGCACACCGG | 162 nM | 366 nM |  | 
CCAUGUUAGCAGGAUAUGCUAUUAAUCUUUUAUGCAGAAGGGCUUACAUGAGGAUCACCCAUGUAUUAAGUCAA | 14.1 nM | 47.8 nM |  | 
ACAAAGUGAGGAUAUGCUAUUAUACAUUAUUGUUAUUAUUUGCAGAAGGCACAUGAGGAUCACCCAUGUAAGAA | 29.8 nM | 22.6 nM |  | 
CACGGCGCAUGAGGAUAUCAGGGCGACCUUUCGACAUGAGGAUCACCCAUGUAAUCUACUCGGCGUGAGAAGGCAUGACAGCCA |  |  | 286 nM | 136 nM
UAGGGAGGAGGGAGGGAGACAUGAGGAUCACCCAUGUAAUGUCAGGAUAUUCUCAUAUUAUAUUAGGAGAAGGGAUACAUAUCU | 49.7 nM | 24.7 nM |  | 

Sequence | apparent Kd [1] | apparent Kd [2] | apparent Kd [3] | apparent Kd [4]
UAUUUACAUGAGGAUCACCCAUGUCAGGAUAUGCUUCUAUCGUCGAAAGACGAUAGUUGCAGAAGGGACAAUAU | 58.6 nM | 106 nM |  | 
UCACAGUCAGGAUAUUCUGUGUAGGUUGCGCCUCAAGCACUGAAGAAGGGACAUGAGGAUCACCCAUGUUCCUC | 15.5 nM | 18.7 nM |  | 
UUCGAAUUGUAGGAUAUUUUGCCCGAUUGGGCGGGAGAAGGGCAGACAUGAGGAUCACCCAUGUGUCAGGCAGU | 40.8 nM | 40.5 nM |  | 
GUAAAGUGAGGAUAUGGUAAAGUAAUUAUUUAGUAAGUAAUCCAGAAGGCACAUGAGGAUCACCCAUGUAAAUG | 31.3 nM | 36.8 nM |  | 
AUCAACCAGGCAGGAUAUCAAUGUGGCCUCAUCGUACACCCUCGCAACAUGAGGAUCACCCAUGUUGAGAAGGGCCAAUUAAGA | 10.1 nM | 6.02 nM |  | 
GCAUUUGAAGGAUAUGUCUUCGGAAACAUGAGGAUCACCCAUGUAAUACUCAUAUCACGGACAGAAGGUCAGGGUC | 35.1 nM | 40.9 nM |  | 
UGCAUGGUAGGAUAUACGGAACAUUAGGGUUUGUUAUGUAGACAUGAGGAUCACCCAUGUAGAAGGGCCGUGCU | 37.9 nM | 60.8 nM |  | 
AAAGACAGACAUGAGGAUCACCCAUGUUACGAAGAUAAUGGGAGAAGGGCGAUUGCAAAGCAAUCGCAGGAUAUUCAUAUUGUC |  |  | 39.6 nM | 10.8 nM
AAUAAACACACAGGAUAUAGCAUCGUCGUUGCGAACUUAGCGACGACGAUGCUAGAAGGGUGAACACAUGAGGAUCACCCAUGU |  |  |  | 38.4 nM
UCAGGAGUCACAGGAUAUCCGGCAUAGCAUACAGGAGAAGGGUGAUCACAAGCACAUGAGGAUCACCCAUGUGACAUUUGUGGA |  |  | 115 nM | 49.5 nM
UGGUUAUAUGAAGGAUAUACUUAACAUGAGGAUCACCCAUGUGGUGUUGUGAGUGAGUGAGUUUAGUAGAAGGUCAAUUCUUUU | 176 nM | 197 nM |  | 
UAGCUCGUGUGAGGAUAUGCCGCCGUUUCGGCUGCAGAAGGUGCUACGUUACAUGAGGAUCACCCAUGUCUCUGUUGUUUCGUC |  |  | 32.5 nM | 30.5 nM
UAAGAGUGAGGAUAUACGUCGCUGGUCCGGAUGGACGCAUGACAUGAGGAUCACCCAUGUAGAAGGCACAAAAC | 35 nM | 130 nM |  | 
AAAAGGAUCUAACACGACGGGUCACCAGAAGGGACAUUGGCACAUGAGGAUCACCCAUGUCUAGGUCAGGAUAUGGGAUCAAGA |  |  | 72.3 nM | 10.4 nM
GCCAUCGCAUGAGGAUAUGCUCCCGUUUCGGGAGCAGAAGGCAUGUGAUAACACAUGAGGAUCACCCAUGUAGUUAAGAUGGCA |  |  | 5.31 nM | 4.45 nM
GCCCGCGCUAAGGAUAUCAGGGUUAAAAUAGUAUGAGAAGGUAGCACAUGAGGAUCACCCAUGUGUCCCUUAUG | 16.5 nM | 17.3 nM |  | 
UAUAAGUCUCAUGUAACAUGAGGAUCACCCAUGUCAUAUUGUAGAAGGAUGAUAUUAUGUAUAUCAUAGGAUAUACUAUAAGAU | 21.2 nM | 23.3 nM |  | 
GGCAGUCCGACACAGGAUAUGGGUAACGAAACAUGAGGAUCACCCAUGUGGAAACAUCGGGUUGCCUAGAAGGGUGGAAAGAUUG |  |  | 117 nM | 32.1 nM
